Values after ≈ are worked out from the molar mass of the structure shown. Active and inactive are the calls of the source. The calls are words filed in the database; no cut-off is given here.
Key:
[1] = system: Mycobacterium tuberculosis; assay: Growth inhibitory activity against Mycobacterium tuberculosis H37R; assay type: functional
In short: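 M. tuberculosis H37Ra growth inhibition measured by microplate Alamar Blue assay (MABA); read-out as MIC; isoniazid and kanamycin sulfate run as reference drugs.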

Plasmodium falciparum [2] = assay: In vitro antimalarial activity against multidrug-resistant Plasmodium falciparum K1; assay type: functional, organism-based
In short: (§1)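 Cultured P. falciparum K1 (multidrug-resistant) tested by microculture radioisotope technique (Desjardins); growth measured as [3H]hypoxanthine uptake; EC50 taken as the concentration giving 50% reduction in parasite growth; chloroquine diphosphate and artemisinin as standards.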

[3] = Cytotoxicity against african green monkey kidney fibroblast (vero cell); assay type: functional, cell-based; conditions: Chlorocebus sabaeus
In short: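 Vero (African green monkey kidney fibroblast) cytotoxicity run by the colorimetric method of Skehan and co-workers.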

Plasmodium falciparum [4] = assay: In vitro antimalarial activity against multidrug-resistant Plasmodium falciparum K1; Not active; assay type: functional, organism-based; in short: as §1
Vero = assay: Cytotoxicity against african green monkey kidney fibroblast (vero cell) at a concentration less than 50 ug/mL; Inactive; assay type: functional, cell-based; conditions: Chlorocebus sabaeus

Row | SMILES | MIC [1] [µg/mL] | EC50 (Plasmodium falciparum [2]) [µg/mL] | IC50 [3] [µg/mL] | IA (Plasmodium falciparum [4]) | IA (Vero)
1 | CCOC(=O)[C@@]1(C2C[C@H]2C(=O)OC)CC[C@@]2(c3ccccc3)O[N@]21 (stereo partly specified) | 100 (≈ 302 µM) | 15.9 (≈ 48 µM) | 43.4 (≈ 131 µM) | – | –
2 | CCN(CC)CCCC(C)Nc1ccnc2cc(Cl)ccc12.O=P(O)(O)O.O=P(O)(O)O (stereo unspecified) [CHLOROQUINE PHOSPHATE] | – | 0.16 | – | – | –
3 | CCOC(=O)[C@@]1(CCC=C(C)C)CC[C@@]2(c3ccccc3)O[N@@]12 | – | 21.9 (≈ 69.4 µM) | – | – | –
4 | CCOC(=O)[C@]1(C)CC[C@@]2(c3ccccc3)O[N@@]12 | 200 (≈ 809 µM) | – | > 50 | – | –
5 | CCCCC[C@@]1(C(=O)OCC)CC[C@@]2(c3ccccc3)O[N@@]12 | 100 (≈ 330 µM) | – | > 50 | inactive | –
6 | CCC[C@]1(C(=O)OCC)CC[C@@]2(c3ccccc3)O[N@@]12 | 100 (≈ 363 µM) | 21.7 (≈ 78.8 µM) | 28.9 (≈ 105 µM) | – | –
7 | CCOC(=O)[C@@]1(CCCc2ccccc2)CC[C@@]2(c3ccccc3)O[N@@]12 | 200 (≈ 569 µM) | 2.9 (≈ 8.25 µM) | – | – | inactive
8 | CCOC(=O)[C@@]1(C)CC[C@@]2(c3ccccc3)O[N@]21 | 200 (≈ 809 µM) | 4.6 (≈ 18.6 µM) | > 50 | – | –
9 | CCOC(=O)[C@]1(C2C[C@H]2C(=O)OC)CC[C@@]2(c3ccccc3)O[N@]21 (stereo partly specified) | 200 (≈ 604 µM) | – | > 50 | inactive | –
10 | CCCC[C@]1(C(=O)OCC)CC[C@@]2(c3ccccc3)O[N@@]12 | 100 (≈ 346 µM) | 2.4 (≈ 8.29 µM) | – | – | inactive
11 | C[C@@H]1CC[C@H]2[C@@H](C)C(=O)O[C@@H]3O[C@@]4(C)CC[C@@H]1[C@]32OO4 [ARTEMISININ] | – | 0.0011 (≈ 0.0039 µM) | – | – | –
12 | C=CCCC[C@]1(C(=O)OCC)CC[C@@]2(c3ccccc3)O[N@@]12 | – | 13.9 (≈ 46.1 µM) | – | – | –
13 | CCCC[C@@]1(C(=O)OCC)CC[C@@]2(c3ccccc3)O[N@@]12 | 100 (≈ 346 µM) | – | – | inactive | inactive
14 | C=CCC[C@]1(C(=O)OCC)CC[C@@]2(c3ccccc3)O[N@@]12 | – | 44.2 (≈ 154 µM) | – | – | –
15 | CCCCC[C@]1(C(=O)OCC)CC[C@@]2(c3ccccc3)O[N@@]12 | 100 (≈ 330 µM) | 3.1 (≈ 10.2 µM) | – | – | inactive
16 | NNC(=O)c1ccncc1 [ISONIAZID] | 0.05 (≈ 0.365 µM) | – | – | – | –
17 | CCC[C@@]1(C(=O)OCC)CC[C@@]2(c3ccccc3)O[N@@]12 | 100 (≈ 363 µM) | – | > 50 | – | –
18 | CCOC(=O)[C@]1(CCCc2ccccc2)CC[C@@]2(c3ccccc3)O[N@@]12 | 25 (≈ 71.1 µM) | – | > 50 | inactive | –
19 | Cc1c2ccncc2c(C)c2c1[nH]c1ccccc12 [ELLIPTECINE] | – | – | 1 (≈ 4.06 µM) | – | –
20 | CCOC(=O)[C@]1(CCC2OCCO2)CC[C@@]2(c3ccccc3)O[N@@]12 | – | – | > 50 | inactive | –
21 | CCOC(=O)[C@@]1(CCC2OCCO2)CC[C@@]2(c3ccccc3)O[N@@]12 | 200 (≈ 600 µM) | 14.7 (≈ 44.1 µM) | > 50 | – | –

From ChEMBL document CHEMBL1145788, “Synthesis of ethyl 5-phenyl-6-oxa-1-azabicyclo[3.1.0]hexane-2-carboxylate derivatives and evaluation of their antimalarial activities” (J Med Chem, 2003)
